From ChEMBL document CHEMBL1132611, “Novel, potent, and selective phosphodiesterase-4 inhibitors as antiasthmatic agents: synthesis and biological activities of a series of 1-pyridylnaphthalene derivatives” (J Med Chem, 1999) come the findings set out here.

The species named for assay [1] is Cavia porcellus. Nature of the assay: Inhibition of histamine-induced bronchoconstriction in guinea pigs (95% confidence). It counts as functional. Put shortly: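 Guinea pigs received intraduodenal compound, and bronchoconstriction was induced with histamine dihydrochloride 2 µg/kg iv. Pulmonary inflation pressure was recorded in ventilated, gallamine-paralysed animals. ED50 was taken from the dose–inhibition curve using at least three doses, with 95% confidence limits.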

For assay [2], the target named is T1, Phosphodiesterase 4 (Homo sapiens, UniProt P27815+Q08499+Q07343+Q08493). Nature of the assay: Emetic effect in ferrets at peroral 100 mg/kg dose. It counts as functional, organism-based. Details: dose 100 mg/kg. As to conditions: Mustela putorius furo; target entry is the homologue from another species.
Assay [3] concerns Cavia porcellus. The assay is described as follows: Inhibition of antigen-induced bronchoconstriction in guinea pigs at 0.03 mg/kg intravenous dose. The class given is functional. In outline: (§1)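 Male Hartley guinea pigs were passively sensitised with iv rabbit anti-ovalbumin antiserum and challenged with ovalbumin 30 µg/kg iv 20–28 h later. Animals were under α-chloralose anaesthesia, ventilated, and paralysed with gallamine. Overflow volume was measured by Konzett–Rössler and expressed as a percentage of the maximum. Compound was given iv 2 min before challenge. ED50 came from the dose–inhibition curve with 95% confidence limits.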

A further assay concerns the target Phosphodiesterase 1 (Homo sapiens, UniProt P54750+Q01064+Q14123). The assay is described as follows: Inhibition of Phosphodiesterase 1 of guinea pig cardiac ventricle. The class given is protein assay, Cavia porcellus. The following applies: target entry is the homologue from another species. In outline:
(§2)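 PDE1, 2 and 3 came from guinea pig cardiac ventricle and PDE4 and 5 from lung, separated by Resource-Q anion exchange on a sodium acetate gradient at pH 6.5. Assays used 1.0 µM [3H]cAMP or [3H]cGMP in 50 mM Tris-HCl pH 8.0, 5 mM MgCl2 and 4 mM 2-mercaptoethanol, for 30 min at 30 °C. Substrate hydrolysis was kept at or below 20%. Triplicates were run at 3–4 inhibitor levels, and IC50 was read graphically.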

The species named for assay [4] is Cavia porcellus. Nature of the assay: Inhibition of antigen-induced bronchoconstriction in guinea pigs (95% confidence). It counts as functional. Put shortly: as §1
Another assay addresses Phosphodiesterase 3 (Homo sapiens, UniProt Q14432+Q13370). The assay is described as follows: In vitro inhibition of Phosphodiesterase 3 activity from guinea pig cardiac ventricle. It counts as protein assay, Cavia porcellus. As to conditions: target entry is the homologue from another species. Put shortly: as §2
Assay [5] concerns Cavia porcellus. Nature of the assay: Inhibition of antigen-induced bronchoconstriction in guinea pigs 0.1 mg/kg intravenous dose. The class given is functional. Put shortly: as §1
Assay [6] has as its target T1, Phosphodiesterase 4. The assay is described as follows: In vitro inhibition of Phosphodiesterase 4 from guinea pig lung. As to conditions: target entry is the homologue from another species. The class given is protein assay, Cavia porcellus.
Assay [7] has as its target T1, Phosphodiesterase 4. Nature of the assay: Displacement of [3H]- rolipram binding to guinea pig brain. The class given is tissue-based, Cavia porcellus. As to conditions: target entry is the homologue from another species. On the technique in general: In a radioligand displacement assay an active substance lowers the binding of a labelled ligand.
Assay [8] deals with Cavia porcellus. The assay is described as follows: Inhibition of antigen-induced bronchoconstriction in guinea pigs 3 mg/kg intravenous dose. It counts as functional. Put shortly: as §1
Assay [9] relates to Cavia porcellus. Nature of the assay: Inhibition of antigen-induced bronchoconstriction in guinea pigs at 1 mg/kg intravenous dose. The class given is functional. Put shortly: as §1

For the molecule `COc1cc2cc(CO)c(CO)c(-c3ccnc(-n4c(=O)ccc5ccccc54)c3)c2cc1OC`, the values for the 50% effective dose (ED50) in the assay listed under Cavia porcellus [1] and in the assay filed under Cavia porcellus [4] were 0.4 mg/kg and 0.12 mg/kg, respectively. In addition, the Emesis (vomiting/tested) on Phosphodiesterase 4 [2] was 4. For the same molecule, the Reduction with Cavia porcellus [3] was -11%; with Cavia porcellus [5], 68%; with Cavia porcellus [8], 90%; in the assay with Cavia porcellus [9], 86%. The half-inhibitory concentration (IC50) turned out to be 2000 nM against Phosphodiesterase 1, 330 nM against Phosphodiesterase 3 and 2.8 nM on Phosphodiesterase 4 [6]. Further, at Phosphodiesterase 4 [7], the inhibition constant (Ki) is 6.2 nM.

A word on the ED50: it is the dose at which the effect has come halfway, by size or by number of responders. The term IC50 denotes the concentration that inhibits the measured activity by half. High values mean lower potency, low ones higher potency. For orientation: Ki means a dissociation constant, usually derived from enzyme kinetics or from competition with a known ligand.
